Assay outcomes as filed in PubChem BioAssay.
STAT3 inh-1: inhibitors of IL-6 induced STAT3 signaling; inhibition, % at 5.5 µM; AID 862; U3A cells, IL-6 STAT3-luciferase reporter, luminescence; host cell line lacks STAT1; actives 0.89% (n = 190,000);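 active = inhibition above the mean inhibition across all screened compounds plus 3 SD, cut at about 44% in these data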;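 also: 0% = DMSO only wells and 100% = 100 µM nifuroxazide control wells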
STAT1 act: increases IFN-gamma driven STAT1 reporter signal | NIH 3T3 STAT1-luciferase reporter, luminescence; 100% = IFN-gamma alone, no compound | activation (% of control), % at 5.5 µM | actives 2.6% (n = 200,000) | AID 932;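 active = activation above the screen-wide mean activation plus 3 SD, cut at about 130% in these data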;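 also: raw ratio to IFN-gamma control signal so 100% means no change and 0% no light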
STAT3 activator: activators of IL-6 induced STAT3 signaling | U3A cells, IL-6 STAT3-luciferase reporter, luminescence; 100% = signal with IL-6 EC80 alone | activation (% of control), % at 5.6 µM | actives 0.91% (n = 190,000) | AID 871;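 active = activation above the screen-wide mean of compound activation plus 3 SD, cut at about 130% in these data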;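 also: 0% = background luminescence of wells with medium and substrate only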
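system = STAT3-luciferase reporter U3A cells | reagent = IL-6 stimulus at 33 ng/mL final | timing = 1 h compound pre-exposure, 6 h IL-6 stimulation, 37 °C | measured by = luminescence | evaluation = % activation versus median of IL-6-stimulated wells | control set = IL-6-only wells as 100% reference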
STAT1 blocker: reduces IFN-gamma driven STAT1 reporter signal. actives 0.35% (n = 200,000). inhibition, % at 5.5 µM. NIH 3T3 STAT1-luciferase reporter, luminescence;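 active = inhibition above a set limit, the mean inhibition across all tested compounds plus 3 SD, cut at about 34% in these data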;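 also: 0% = IFN-gamma with DMSO and 100% = IFN-gamma with 300 µM nifuroxazide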
NF-kB neuron act: compounds increasing NF-kB expression in human neuronal cells. NF-kB reporter expression; stronger effect = higher value. fold change at 12.5 µM. actives 1.6% (n = 190,000); in the data active = fold change above about 3.3
APP 5'UTR act: activates APP 5'UTR luciferase reporter; SH-SY5Y APP 5'UTR luciferase reporter, luminescence; zero percent = DMSO vehicle wells; activation, % at 2 µM; actives 1% (n = 190,000);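 active = activation above a set limit, based on mean plus 3 SD of controls, cut at about 140% in these data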
STAT3 inh-2: confirmation of STAT3 signaling inhibitors. U3A cells, IL-6 STAT3 luciferase reporter, luminescence; cell line lacks STAT1. shares compounds with STAT3 inh-1. actives 45% (n = 1,200). inhibition, % at 5.7 µM. AID 1265;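 active = inhibition above the hit cutoff computed for the primary STAT3 screen, cut at about 44% in these data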;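 also: 0% = IL-6 plus DMSO and 100% = IL-6 plus nifuroxazide control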
NFkB inh STAT3ct: NF-kappaB inhibition in STAT3 inhibitor counter-screen; shares compounds with STAT3 inh-1; HEK293T NF-kB luciferase reporter, TNF-alpha induced; inhibition, % at 5.7 µM; actives 36% (n = 1,200); AID 1308;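 active = inhibition above the mean of solvent-only control wells plus 3 SD, cutoff set per campaign, cut at about 13% in these data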;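 also: 0% = TNF-alpha with DMSO and 100% = TNF-alpha with MG high control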
STAT1 inh 2: inhibits STAT1, counter-screen to STAT3 inhibitors; NIH 3T3 STAT1-luciferase reporter, IFN-gamma induced, luminescence; inhibition, % at 5.7 µM; shares compounds with STAT3 inh-1; actives 27% (n = 1,200); AID 1317;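 active = inhibition above the mean plus 3 SD of solvent-only control wells, limit set per screening run, cut at about 16% in these data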;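 also: 0% = DMSO with IFN-gamma and 100% = nifuroxazide control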
Numbers without * were called inactive; . = no result shown. Only some compounds are listed: those with a hit (about 4.9% of all), similar ones and a draw of the others.

SMILES	STAT3 inh-1	STAT1 act	STAT3 activator	STAT1 blocker	NF-kB neuron act	APP 5'UTR act	STAT3 inh-2	NFkB inh STAT3ct	STAT1 inh 2
N#Cc1ccccc1NC(=O)c1ccc2c(Cl)c3c(nc2c1)CCCC3	-6.4	119.7	105.0	-21.7	3.15	92.2	.	.	.
COc1ccc(C(=O)/C=C/Nc2ccc(S(=O)(=O)Nc3onc(C)c3C)cc2)cc1	13.1	94.5	88.9	6.1	1.3	-4.3	.	.	.
CCOc1ccc(-c2nc(-c3ccccc3C)no2)cc1	46.2*	122.3	64.9	-24.4	.	77.7	14.2	-19.8	-118.6
Oc1ccc(O)c(Cc2nc3ccccc3s2)c1	17.7	87.2	88.9	15.2	1.9	11.8	.	.	.
O=C(O)c1ccc(/C=N/Nc2cccc(C(F)(F)F)c2)cc1	-6.9	149.2*	113.1	-55.3	1.06	23.7	.	.	.
CCC(=O)/C=C1/Sc2ccccc2N1CC	19.4	99.7	86.3	-0.8	0.74	-29.4	.	.	.
Cc1ccnc(Nc2nc3ccccc3o2)n1	43.4*	85.1	64.1	13.5	1.53	140.1*	16.9	-17.8	-60.2
O=C(/C=C/c1ccccc1)Nc1ccc2c(c1)OCCO2	78.7*	59.9	34.5	41.9*	3.45*	151.8*	.	.	.
CC1Cc2cc(-c3csc(NC(=O)Cc4ccccc4)n3)ccc2N1S(C)(=O)=O (centres undefined)	66.0*	97.0	46.8	3.3	0.5	0.7	53.1*	13.0*	9.6
CCSc1nnc(NC(=O)C2Cc3ccccc3CN2S(=O)(=O)CC)s1 (centres undefined)	9.5	120.0	92.8	-22.4	1.09	-0.5	.	.	.
O=C(N/N=C/c1ccc2c(c1)OCO2)c1ccccn1	55.0*	100.5	60.8	-0.5	2.19	56.2	12.9	-8.6	-53.6
COc1ccc(Cl)cc1NC(=O)COC(=O)/C=C/c1c(C)nn(C2CCS(=O)(=O)C2)c1Cl (centres undefined)	45.5*	90.1	66.0	11.0	0.51	6.7	32.1	0.6	-4.9
CCc1ccc(NC(=O)c2ccc3nc(N)sc3c2)cc1	-1.3	123.8	106.2	-26.1	2.57	52.4	.	.	.
CCOc1cccc2cc(-c3cn4cc(C)ccc4n3)c(=O)oc12	69.1*	141.4*	43.3	-45.5	3.46*	-3.4	39.3	-17.4	-81.6
COc1cccc(NC(=S)/C(=C(\[O-])c2cc(C)n(-c3ccccc3F)c2C)[n+]2ccc(N(C)C)cc2)c1	5.5	70.3	96.8	30.9	0.57	25.8	.	.	.
CC(=O)N1CCN(c2ccc(NCc3ccc(C)s3)cc2)CC1	14.1	104.1	95.5	-4.5	1.05	.	.	.	.
C=CCNC(=O)COc1cc(C)cc(C)c1C	-3.1	97.0	106.6	0.0	1.12	9.8	.	.	.
Cc1ccsc1/C=C1\CCc2ccccc2C1=O	78.2*	70.7	34.5	31.7	3.55*	138.0*	48.3*	10.7	-40.4
Cc1ccc2nc(NC(=O)c3cccs3)sc2c1	70.1*	128.6*	44.1	-29.9	10.6*	162.7*	33.9	-6.8	-128.7
CCCOc1ccc(/C=N/Nc2ccccc2[N+](=O)[O-])c(O)c1	12.5	111.1	92.4	-12.6	0.86	172.7*	.	.	.
Cc1ccc(N=C2NC(=O)CS2)c(C)c1	1.9	94.4	98.0	6.1	1.09	-11.3	.	.	.
N/C(=N\OC(=O)c1cc(Cl)ccc1Cl)c1ccncc1	5.1	141.4*	99.5	-47.3	1.88	24.1	.	.	.
O=C(c1ccccc1)c1cnc(-c2ccccc2)s1	52.1*	130.0*	58.8	-33.0	9.91*	156.8*	16.9	-30.5	-76.8
C=CCN(CC=C)C(=S)NC(=O)c1ccc(C)c(Br)c1	4.5	95.1	95.6	5.5	2.08	-1.8	.	.	.
CCOc1ccc(-c2nnc(-c3ccccc3)o2)cc1	65.8*	85.7	47.5	19.1	4.25*	113.7	37.9	4.0	-60.9
SMILES	STAT3 inh-1	STAT1 act	STAT3 activator	STAT1 blocker	NF-kB neuron act	APP 5'UTR act	STAT3 inh-2	NFkB inh STAT3ct	STAT1 inh 2
Cc1[nH]n2c(=O)c3c(nc2c1-c1ccc(F)cc1)CCCC3	7.7	99.4	97.1	-1.0	1.26	-5.0	.	.	.
O=C(C1=C(O)C(=O)N(c2ccccc2)C1c1ccc([N+](=O)[O-])cc1)c1cccs1 (centres undefined)	2.0	100.7	103.4	-3.0	0.91	-17.4	.	.	.
CSc1cccc(NC(=O)C(C)NS(=O)(=O)c2ccc(F)cc2)c1 (centres undefined)	-17.9	97.8	114.8	5.6	0.73	-6.9	.	.	.
CC1=C(C(=O)Nc2ccccc2C)C(c2ccc(C)o2)NC(=S)N1 (centres undefined)	0.7	89.3	98.2	11.8	1.28	-0.5	.	.	.
CCN(CC)S(=O)(=O)c1cccc(NC(=O)c2cc3ccccc3o2)c1	11.4	102.4	93.6	-2.6	0.88	23.4	.	.	.
Cc1ccc(-c2nnn(CC(=O)N(c3cccc(F)c3)C(C(=O)NC(C)(C)C)c3ccco3)n2)o1 (centres undefined)	14.8	93.8	89.3	5.1	1.61	-25.4	.	.	.
Cc1ccc(-c2cc(-c3ccccc3)no2)c(O)c1	49.3*	112.7	55.8	-13.9	3.67*	276.1*	6.9	18.5*	-20.5
CCC(=O)Nc1cnc(NC(=O)c2cccc(F)c2)cc1C	2.8	142.2*	97.3	-45.7	2.84	80.5	.	.	.
CCOC(=O)c1cc2c(nc1C)-c1cc(Cl)cc(Cl)c1OC2O (centres undefined)	11.6	107.3	92.2	-9.4	1.03	21.8	.	.	.
Cc1ccc(/C=C/c2nnc(-c3ccc(C)cc3)o2)cc1	6.8	101.5	98.4	-1.7	1.73	2.9	.	.	.
CN(C)/C=C/C(=O)c1cnc(-c2ccc(Cl)cc2)s1	43.4*	133.4*	67.8	-36.2	3.87*	114.8	12.7	-32.5	-65.7
Cc1cccc(Nc2nc(N3CCCC3)nc(N3CCCC3)n2)c1	18.0	88.5	86.4	12.5	1.5	8.2	.	.	.
CN=c1scc(C)n1/N=C/c1ccc2c(c1)OCO2	48.9*	119.7	62.5	-21.6	8.6*	208.6*	13.6	-22.3	-130.2
CCCOC(=O)C(C)n1cnc2sc(C)c(C)c2c1=O (centres undefined)	-7.3	104.1	103.4	-4.4	1.22	-10.3	.	.	.
Cc1ccc(N2CCOCC2)c2c1C(=O)c1ccccc1C2=O	-0.4	102.5	99.5	-2.8	0.97	-11.6	.	.	.
COc1ccc(OCCCC(=O)Nc2cccc([N+](=O)[O-])c2C)cc1	-2.7	105.5	101.8	-6.1	1.06	4.7	.	.	.
O=C(CSc1nc(-c2ccco2)cc(C(F)(F)F)n1)Nc1ccc(C(=O)N2CCCCC2)cc1	50.4*	94.1	62.2	6.6	0.68	4.8	46.5*	14.8*	17.7*
